What was measured:
HEK-293T = assay: Incucyte cell viability with HEK293T; format: toxicity, cell-based; settings: human, 10 µM, compound concentration 10 uM; further: filed as whole numbers so only -1 and 0 and 1 occur
Fibroblast = assay: Multiplex assay against human fibroblast; format: toxicity, cell-based
How it was run: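 Imaging took place on a CQ1 microscope at 37°C and 5% CO2 once compound had been added to live cells stained at seeding with Hoechst33342, BioTracker Green Microtubule Cytoskeleton Dye, MitoTracker Red and Annexin V Alexa Fluor 680. CellPathfinder machine-learning gating classed cells as Hoechst high-intensity objects or normal cells, classed normal cells as having healthy, pyknosed or fragmented nuclei, and classed pyknosed cells as mitotic or apoptotic. Tubulin, mitochondrial-mass and membrane-permeability phenotypes are per cents of the healthy-nucleus cells.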

[1] = 12 h, 1 µM, compound concentration 1 uM, replicate 1
[2] = 12 h, 1 µM, compound concentration 1 uM, replicate 2
[3] = 12 h, 10 µM, compound concentration 10 uM, replicate 1
[4] = 12 h, 10 µM, compound concentration 10 uM, replicate 2
[5] = 24 h, 1 µM, compound concentration 1 uM, replicate 1
[6] = 24 h, 1 µM, compound concentration 1 uM, replicate 2

CCC(=O)O[C@]1(C(=O)SCF)[C@H](C)C[C@H]2[C@@H]3C[C@H](F)C4=CC(=O)C=C[C@]4(C)[C@@]3(F)[C@@H](O)C[C@@]21C [FLUTICASONE PROPIONATE]
Growth Rate (HEK-293T; 0 h, replicate number 1, timepoint 0 hours): 1
Growth Rate (HEK-293T; 0 h, replicate number 2, timepoint 0 hours): 0
Growth Rate (HEK-293T; 6 h, replicate number 1, timepoint 6 hours): 0
Growth Rate (HEK-293T; 12 h, replicate number 1, timepoint 12 hours): 0
Growth Rate (HEK-293T; 18 h, replicate number 1, timepoint 18 hours): 0
Growth Rate (HEK-293T; 18 h, replicate number 2, timepoint 18 hours): 1
Growth Rate (HEK-293T; 24 h, replicate number 1, timepoint 24 hours): 0
Growth Rate (HEK-293T; 24 h, replicate number 2, timepoint 24 hours): 1
Population Apoptotic (%) (Fibroblast; [1]): 71%
Population Fragmented Nuclei (%) (Fibroblast; [1]): 22%
Population Healthy Nuclei (%) (Fibroblast; [1]): 45%
Population Hoechst High Intensity Objects (%) (Fibroblast; [1]): 13%
Population Membrane Permeable-Phenotype (%) (Fibroblast; [1]): 33%
Population Mitochondria Different-Phenotype (%) (Fibroblast; [1]): 0%
Population Mitotic Cells (%) (Fibroblast; [1]): 28%
Population Normal (%) (Fibroblast; [1]): 86%
Population Pyknosed Nuclei (%) (Fibroblast; [1]): 31%
Population Tubulin-Different-Phenotype (%) (Fibroblast; [1]): 40%
Total Cell Count (Fibroblast; [1]): 76
Population Fragmented Nuclei (%) (Fibroblast; [2]): 4%
Population Healthy Nuclei (%) (Fibroblast; [2]): 78%
Population Hoechst High Intensity Objects (%) (Fibroblast; [2]): 12%
Population Membrane Permeable-Phenotype (%) (Fibroblast; [2]): 3%
Population Mitochondria Different-Phenotype (%) (Fibroblast; [2]): 9%
Population Normal (%) (Fibroblast; [2]): 87%
Population Pyknosed Nuclei (%) (Fibroblast; [2]): 16%
Population Tubulin-Different-Phenotype (%) (Fibroblast; [2]): 9%
Total Cell Count (Fibroblast; [2]): 68
Population Apoptotic (%) (Fibroblast; [3]): 62%
Population Fragmented Nuclei (%) (Fibroblast; [3]): 26%
Population Healthy Nuclei (%) (Fibroblast; [3]): 50%
Population Hoechst High Intensity Objects (%) (Fibroblast; [3]): 16%
Population Membrane Permeable-Phenotype (%) (Fibroblast; [3]): 38%
Population Mitochondria Different-Phenotype (%) (Fibroblast; [3]): 30%
Population Mitotic Cells (%) (Fibroblast; [3]): 37%
Population Normal (%) (Fibroblast; [3]): 83%
Population Pyknosed Nuclei (%) (Fibroblast; [3]): 23%
Population Tubulin-Different-Phenotype (%) (Fibroblast; [3]): 53%
Total Cell Count (Fibroblast; [3]): 149
Population Apoptotic (%) (Fibroblast; [4]): 28%
Population Fragmented Nuclei (%) (Fibroblast; [4]): 8%
Population Healthy Nuclei (%) (Fibroblast; [4]): 81%
Population Hoechst High Intensity Objects (%) (Fibroblast; [4]): 8%
Population Membrane Permeable-Phenotype (%) (Fibroblast; [4]): 3%
Population Mitochondria Different-Phenotype (%) (Fibroblast; [4]): 37%
Population Mitotic Cells (%) (Fibroblast; [4]): 71%
Population Normal (%) (Fibroblast; [4]): 92%
Population Pyknosed Nuclei (%) (Fibroblast; [4]): 10%
Population Tubulin-Different-Phenotype (%) (Fibroblast; [4]): 35%
Total Cell Count (Fibroblast; [4]): 48
Population Apoptotic (%) (Fibroblast; [5]): 66%
Population Fragmented Nuclei (%) (Fibroblast; [5]): 21%
Population Healthy Nuclei (%) (Fibroblast; [5]): 62%
Population Hoechst High Intensity Objects (%) (Fibroblast; [5]): 25%
Population Membrane Permeable-Phenotype (%) (Fibroblast; [5]): 28%
Population Mitochondria Different-Phenotype (%) (Fibroblast; [5]): 0%
Population Mitotic Cells (%) (Fibroblast; [5]): 33%
Population Normal (%) (Fibroblast; [5]): 74%
Population Pyknosed Nuclei (%) (Fibroblast; [5]): 16%
Population Tubulin-Different-Phenotype (%) (Fibroblast; [5]): 34%
Total Cell Count (Fibroblast; [5]): 75
Population Apoptotic (%) (Fibroblast; [6]): 16%
Population Fragmented Nuclei (%) (Fibroblast; [6]): 3%
Population Healthy Nuclei (%) (Fibroblast; [6]): 84%
Population Hoechst High Intensity Objects (%) (Fibroblast; [6]): 11%
Population Membrane Permeable-Phenotype (%) (Fibroblast; [6]): 11%
Population Mitochondria Different-Phenotype (%) (Fibroblast; [6]): 11%
Population Mitotic Cells (%) (Fibroblast; [6]): 83%
Population Normal (%) (Fibroblast; [6]): 88%
Population Pyknosed Nuclei (%) (Fibroblast; [6]): 11%
Population Tubulin-Different-Phenotype (%) (Fibroblast; [6]): 20%

From ChEMBL document CHEMBL4689842, “EUbOPEN Chemogenomics Library wave 1” (2021)
